Rows were chosen to be rich in hits. Some 4.5% of all compounds tested hit in one or more screens of this group.
CHO parental Ca: ATP-evoked calcium signal inhibitors, parental CHO, primary screen, counter-screen for OX1R antagonist project, cell-based, fluorescence, Fluo-8 calcium dye; parental CHO-K1, ATP-induced calcium, Fluo-8 fluorescence; inhibition, % at 5.6 µM; 0.63% of 330,000 active;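 active means inhibition above that plate's mean sample inhibition plus 3 SD, cut at about 26% in these data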
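Assay system: parental CHO cells; Read-out basis: percent inhibition of ATP-evoked calcium rise, normalized to controls; Benchmarks: ATP and no-ATP DMSO wells; Compound dosing: single nominal dose of 5.6 µM per compound; Signal: Fluo-8 calcium dye fluorescence; Also added: ATP as calcium-mobilizing challenge; Repeats: singlicate.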
GPR7 antag: GPR7 receptor antagonists, primary screen, cell-based, fluorescence, single concentration | AID 1861, 2009 | GPR7-expressing cells, fluorescence antagonist assay | Neuropeptides B/W receptor type 1 (Homo sapiens), P48145 | inhibition, % at 4.4 µM | 1.1% of 290,000 active; in the data active means inhibition above about 16%, passing the limit was not always enough;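 further: cells stimulated with the agonist NPW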
OX1R antag-1: antagonists of human orexin 1 receptor (OX1R); Orexin/Hypocretin receptor type 1 (Homo sapiens), O43613; OX1R-expressing cells, FRET antagonist read-out; inhibition, % at 6.6 µM; 1.8% of 330,000 active; in the data active means inhibition mostly above about 38%, no sharp cut-off; inactive means mostly below about 40%
Target sequence (O43613 whole entry, looked up): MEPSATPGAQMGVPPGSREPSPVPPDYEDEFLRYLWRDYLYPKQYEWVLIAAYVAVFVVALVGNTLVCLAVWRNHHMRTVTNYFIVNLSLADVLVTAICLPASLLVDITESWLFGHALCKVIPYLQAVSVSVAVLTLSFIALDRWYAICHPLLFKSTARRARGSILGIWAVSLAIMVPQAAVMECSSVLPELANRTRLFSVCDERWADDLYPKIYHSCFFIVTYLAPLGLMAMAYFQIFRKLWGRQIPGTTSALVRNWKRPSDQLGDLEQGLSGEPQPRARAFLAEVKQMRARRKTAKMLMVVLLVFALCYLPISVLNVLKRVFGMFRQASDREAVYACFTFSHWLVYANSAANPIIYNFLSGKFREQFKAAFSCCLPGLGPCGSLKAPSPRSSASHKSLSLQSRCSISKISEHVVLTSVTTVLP
TAAR1 antag: human TAAR1 antagonists, primary screen, Fluo-8 calcium fluorescence, CHO RD-HGA16 cells; inhibition, % at 3 µM; 1.5% of 360,000 active; antagonist; AID 624466, 2012; Trace amine-associated receptor 1 (Homo sapiens), Q96RJ0;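 active means inhibition above a per-plate cutoff, the mean inhibition of test compounds on that plate plus 3 SD, cut at about 49% in these data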
Target sequence (Q96RJ0 whole entry, looked up): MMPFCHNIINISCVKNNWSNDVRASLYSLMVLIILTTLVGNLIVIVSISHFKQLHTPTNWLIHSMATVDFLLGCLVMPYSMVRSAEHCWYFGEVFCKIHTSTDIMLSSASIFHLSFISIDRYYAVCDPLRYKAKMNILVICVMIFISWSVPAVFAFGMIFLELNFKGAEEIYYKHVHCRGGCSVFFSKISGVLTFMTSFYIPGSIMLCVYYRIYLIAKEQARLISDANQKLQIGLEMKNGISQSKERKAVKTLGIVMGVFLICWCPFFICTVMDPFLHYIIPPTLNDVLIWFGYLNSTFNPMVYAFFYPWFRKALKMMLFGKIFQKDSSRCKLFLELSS
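System: CHO RD-HGA16 cells bearing hTAAR1. Reagent: EC80 β-phenethylamine stimulus. Schedule: seeding 17-24 h prior, 75-min 37 °C, 30-min RT dye loading. Signal: Fluo-8 intracellular calcium dye fluorescence, real-time kinetic reads. Read-out: % inhibition from peak post-agonist over basal fluorescence ratio. Benchmarks: vehicle wells and EC80 agonist wells. Replicates: n of 1.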
TAAR1 ag: human TAAR1 agonists, primary screen, Fluo-8 calcium fluorescence, CHO RD-HGA16 cells; vehicle wells 0%, saturating PEA agonist 100%; activation, % at 3 µM; Trace amine-associated receptor 1 (Homo sapiens), Q96RJ0; AID 624467, 2012; 0.99% of 360,000 active;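 active means activation above the mean activation of all test compounds in the run plus 3 SD, cut at about 38% in these data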
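Benchmarks: low control DMSO, high control PEA (EC100); System: CHO RD-HGA16 cells carrying human TAAR1 plus Gα16; Detection: Fluo-8 fluorescence, 5 s baseline then 140 s kinetic read; Schedule: 17-24 h plating, Fluo-8 75 min 37 °C, 30 min RT; Read-out basis: % activation from peak over basal fluorescence ratio, DMSO-to-PEA scaled.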
OX1R antag-2: OX1R (HCRTR1) antagonists, primary screen, fluorescence, CHO/OX1R cells, Fluo-8 calcium, orexin A; Orexin/Hypocretin receptor type 1 (Homo sapiens), O43613; Fluo-8 calcium fluorescence; inhibition, % at 5 µM; 0.43% of 330,000 active; AID 434989, 2010;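 active means inhibition above its plate's threshold, mean inhibition of all tested compounds on the plate plus 3 SD, cut at about 37% in these data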
TAAR1 ag conf: human TAAR1 agonists, retest of hits, confirmation, Fluo-8 calcium fluorescence, CHO RD-HGA16 cells. shares compounds with TAAR1 ag. scaled: DMSO 0%, maximal phenethylamine 100%. activation, % at 3 µM. 82% of 2,400 active. AID 651783, 2012;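 active means activation above a cutoff set at the run's mean compound activation plus 3 SD, cut at about 39% in these data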
Ga16 nonsel ag: nonselective calcium mobilization agonists, CHO-Ga16 cells, counter-screen for hTAAR1 agonist project, cell-based, fluorescence, CHO-Ga16 parental line. shares compounds with TAAR1 ag. Fluo-8 calcium fluorescence; normalized to maximal ATP response, DMSO zero. activation, % at 3 µM. 50% of 2,400 active;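 active means activation above the run cutoff, the mean activation over all tested wells plus 3 SD, cut at about 12% in these data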
TAAR1 desens: TAAR1 desensitization by agonist hits, confirmation, counter-screen for TAAR1 agonist project, cell-based, fluorescence, tachyphylaxis; 46% of 2,400 active; shares compounds with TAAR1 ag; CHO RD-HGA16 hTAAR1, Fluo-8 calcium, beta-PEA response inhibition; inhibition, % at 3 µM;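 active means inhibition above the run cutoff, the mean inhibition of all test compounds plus 3 SD, cut at about 49% in these data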;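 further: beta-PEA stimulus applied at its EC80; loss of beta-PEA calcium signal after compound pretreatment read as receptor desensitization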
Ga16 nonsel ant: inhibition of ATP-evoked calcium response in CHO-Ga16 cells, counter-screen for TAAR1 agonist project, cell-based, fluorescence; CHO-Ga16 ATP-induced calcium, Fluo-8 fluorescence; inhibition, % at 3 µM; AID 651952, 2012; shares compounds with TAAR1 ag; 39% of 2,400 active;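 active means inhibition above the plate's mean compound inhibition plus 3 SD, computed per plate, cut at about 22% in these data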
Hits are given with their value; – = inactive; · = not tested or not shown.

SMILES	CHO parental Ca	GPR7 antag	OX1R antag-1	TAAR1 antag	TAAR1 ag	OX1R antag-2	TAAR1 ag conf	Ga16 nonsel ag	TAAR1 desens	Ga16 nonsel ant
CC1(c2ccccc2)NC(=O)N(CC(=O)N2CCc3ccccc32)C1=O (stereo not drawn)	·	·	·	–	48	·	–	–	–	–
COC(=O)c1cccc(-n2sc3ccccc3c2=O)c1	–	·	–	–	63	–	50	22	–	–
CCC(=NCCc1ccccc1)C1=C(O)CCC1=O	–	–	–	87	87	–	104	–	93	–
CN(C)c1ccc(NC(=O)CN2CCN(S(=O)(=O)c3cc(Cl)ccc3Cl)CC2)cc1	–	–	–	–	–	–	·	·	·	·
S=c1[nH]ccn1CCc1ccccc1	–	–	–	–	62	–	64	–	–	–
Cc1cnn(C(=S)NCCc2ccccc2)c1	–	–	–	–	48	–	–	–	–	–
CC1C(=O)N(Cc2cn(CCC3OCCCO3)nn2)CCS(=O)(=O)N1Cc1ccc(-c2cccc(CO)c2)cc1 (stereo not drawn)	·	·	·	–	–	·	·	·	·	·
CCNC(=O)c1ccc(NC(=O)CC2SC(N3CCCC3)=NC2=O)cc1 (stereo not drawn)	–	·	–	–	–	–	·	·	·	·
Cc1cc(C(=O)CN2C(=O)C(=O)N(C3CCCC3)C2=O)c(C)n1CCc1ccc(F)cc1	–	·	–	–	72	–	82	–	54	–
O=C(COC(=O)c1ccc(O)cc1O)NC(=O)Cc1ccccc1	·	·	·	61	143	·	134	71	88	42
O=C(CNC(=O)c1cccc(Cl)c1)N/N=C/C=C/c1ccccc1	–	–	–	–	46	–	77	15	67	–
Cc1ccc(Sc2ncccc2[N+](=O)[O-])cc1	–	–	–	–	–	–	·	·	·	·
OCc1ccccc1SSc1ccccc1CO	–	·	–	–	58	–	–	19	–	–
CC1CN(C(NC(=O)c2ccccc2)C(Cl)(Cl)Cl)CC(C)O1 (stereo not drawn)	·	–	·	–	46	·	70	–	–	–
Cc1nnn(-c2nonc2N)c1C(=O)NNC(=O)c1ccc(Cl)c(Cl)c1	–	–	–	–	55	–	72	–	–	–
O=S1(=O)N[C@@H](Cc2ccccc2)COc2cccc(NCCCN3CCOCC3)c21	·	·	·	–	–	·	·	·	·	·
COc1ccc(NC(=O)CC(c2ccco2)C(C)C)cc1 (stereo not drawn)	–	–	–	–	–	–	·	·	·	·
CCC1CN(C(=O)N2CCC(C(=O)NCc3ccccc3C)CC2)c2ccccc2O1 (stereo not drawn)	–	–	–	–	–	–	·	·	·	·
O=C(Cc1ccc(Cl)cc1)NCCc1c[nH]c2ccccc12	–	–	–	–	–	–	·	·	·	·
C=CCN1C(=O)c2n[nH]c(COC)c2C1c1ccc(F)cc1 (stereo not drawn)	·	·	·	–	–	·	·	·	·	·
CCS(=O)(=O)c1nc(S(=O)(=O)c2ccc(Cl)cc2)c(NCCCN2CCOCC2)s1	–	–	–	–	–	–	·	·	·	·
O=C(NC(Cc1c[nH]c2ccccc12)C(=O)Nc1ccc(F)cc1)c1cccs1 (stereo not drawn)	–	–	–	–	–	–	·	·	·	·
Cc1cc(C)cc(NS(=O)(=O)c2ccc3[nH]cc(C(=O)N4CCc5ccccc54)c(=O)c3c2)c1	–	–	–	–	–	–	·	·	·	·
O=C(c1cc(-c2ccncc2)nc2ccccc12)N1CCN(c2ncccn2)CC1	–	·	–	–	–	–	·	·	·	·
COc1ccc(NC(C)C(=O)N/N=C/c2ccc([N+](=O)[O-])s2)cc1 (stereo not drawn)	–	–	–	–	–	–	·	·	·	·
SMILES	CHO parental Ca	GPR7 antag	OX1R antag-1	TAAR1 antag	TAAR1 ag	OX1R antag-2	TAAR1 ag conf	Ga16 nonsel ag	TAAR1 desens	Ga16 nonsel ant
CC(C)Oc1ccc(OCCNC2CCCC2)cc1	–	–	–	–	–	–	·	·	·	·
COc1ccc(CNC(=O)CCn2c(C)csc2=O)cc1	–	·	–	–	–	–	·	·	·	·
Cn1c(SCC(=O)N/N=C/c2cc([N+](=O)[O-])ccc2O)nnc1-c1ccccc1	–	–	–	–	–	–	·	·	·	·
N#Cc1ccc(N=c2ssnc2Cl)cc1	–	–	–	–	48	–	53	44	–	25
CCNC(=S)NNC(=O)c1cc(-c2ccccc2C)nc2ccccc12	–	–	–	·	·	–	·	·	·	·
COc1ccc(N(C(=O)CCl)C(C(=O)NCCc2ccccc2)c2cccs2)cc1Cl (stereo not drawn)	–	–	–	–	40	–	–	–	–	–
COc1cc(/C=C/C(=O)O)cc(S(=O)(=O)Nc2ccc(S(=O)(=O)N3CCCCC3)cc2)c1OC	·	·	·	–	–	·	·	·	·	·
Cc1nn(Cc2ccc(Cl)cc2)c(C)c1NC(=O)c1cc(-c2ccco2)on1	–	–	–	85	65	–	–	16	56	43
O=C1C(Cl)=C(NCCc2ccccc2)C(=O)N1CCc1ccccc1	–	–	–	66	43	–	73	–	83	32
CC(=O)N(Cc1ccc(F)cc1)C1=C(NCCc2ccccc2)C(=O)c2ccccc2C1=O	–	–	–	–	50	–	–	–	–	–
OCCNc1nc(Nc2ccc(O)cc2)nc2ccccc12	–	–	–	59	88	–	97	–	95	–
COC(=O)C1=C(C)N(Cc2cccc(C(F)(F)F)c2)C(=NCc2ccc(OC)cc2)NC1c1cccc(F)c1 (stereo not drawn)	·	·	·	55	43	·	42	24	51	42
COc1ccc(NC(=O)Cc2ccc(Cl)cc2Cl)cn1	–	–	–	–	56	–	–	–	–	–
Cc1ccccc1OCC(=O)OCC(=O)NC1CCCC1	·	·	·	–	–	·	·	·	·	·
COc1cccc(C(C(=O)NCc2ccccc2)N(C(=O)c2csnn2)C2CC2)c1 (stereo not drawn)	–	–	–	–	–	–	·	·	·	·

Screening data as filed in PubChem.
